Screening data deposited in PubChem by several laboratories.
Granule exo inh – blocks lytic granule exocytosis | TALL-104 LAMP-1 surface exposure, flow cytometry; cells stimulated with thapsigargin and PMA | inhibition, % at 10 µM | actives 0.66% (n = 360,000) | AID 651702;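 active means inhibition above about 55%, limit read from the data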
T cell HTS – T cell immune modulation candidate | 2C CD8+ T cell-vesicle binding, flow cytometry; hits give low values | actives 0.068% (n = 330,000) | response (vesicle binding), % at 7 µM;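 active means response, share of CD8 T cells binding vesicles, and their 90th percentile fluorescence all below set limits, cut at about 80% in these data, passing the limit was not always enough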;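 further: values below 100% mean blocked vesicle binding to the CD8+ T cells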
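material = purified 2C TCR transgenic mouse naive CD8+ T cells | controls = Unloaded micro-vesicles (low), QL9 vesicles with 0.7% DMSO (high) | detection = cytometric PE anti-B7-1 and Alexa647 anti-CD8 signals after 1% paraformaldehyde fixation | incubation = binding step 1.5 h, 37 °C, antibody labelling 20 min, ice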
Beta2AR agonist – activates human beta-2 adrenergic receptor causing internalization; P07550; actives 0.43% (n = 340,000); Am2.2-beta2AR cells, FAP receptor internalization, flow cytometry; response, % (concentration not given with the values);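 active means response above a set limit, near 3 SD of response in nonfluorescent compounds, cut at about 42% in these data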
Target sequence (P07550 whole entry, looked up): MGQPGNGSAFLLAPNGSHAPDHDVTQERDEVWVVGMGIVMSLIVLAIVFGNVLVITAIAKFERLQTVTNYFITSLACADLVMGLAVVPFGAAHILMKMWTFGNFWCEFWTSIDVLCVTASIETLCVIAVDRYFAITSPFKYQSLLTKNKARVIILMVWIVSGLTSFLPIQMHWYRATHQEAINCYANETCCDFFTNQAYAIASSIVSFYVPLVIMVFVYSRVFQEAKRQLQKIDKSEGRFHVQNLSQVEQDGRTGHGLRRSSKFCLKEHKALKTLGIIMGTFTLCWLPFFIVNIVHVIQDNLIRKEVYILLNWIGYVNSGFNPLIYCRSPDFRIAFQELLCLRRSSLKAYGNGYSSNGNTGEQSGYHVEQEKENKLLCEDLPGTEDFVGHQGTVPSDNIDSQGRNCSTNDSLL
V-ATPase pHluor – alters yeast V-ATPase proton transport | S. cerevisiae, pHLuorin cytosolic pH fluorescence | actives 0.37% (n = 350,000) | AID 504577 | response, % at 10 µM; in the data active means response mostly above about 7.3%, no sharp cut-off; inactive means mostly below about 5.4%; further: actives read high
MPTP block – permeability transition pore inhibition; actives 1.4% (n = 360,000); isolated mouse mitochondria, Ca2+ swelling absorbance, 30 min; AID 602449; inhibition, % at 10 µM;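 active means inhibition of 50% or more, scaled per plate between neutral and stimulator controls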;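 further: 0% = DMSO wells given calcium and 100% = 1 mM EGTA wells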
rCAG RNA binder – r(CAG) repeat RNA binding; TO-PRO-1 dye displacement fluorescence; inhibition, % at 3 µM; actives 1.3% (n = 370,000); AID 651821;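 active means inhibition above the plate cutoff, the mean of all test compounds on that plate plus 3 SD, cut at about 35% in these data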;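 further: 0% = DMSO alone and 100% = 100 µM mitoxantrone as full dye displacement; higher means more dye released from RNA so lower well fluorescence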
* = called active by the depositor; ? = inconclusive; / = not tested or not shown. A selection: hits, their analogues and other compounds. The true share with any hit is near 3.8%.

SMILES	Granule exo inh	T cell HTS	Beta2AR agonist	V-ATPase pHluor	MPTP block	rCAG RNA binder
CC1=NOC(=O)/C1=C\c1ccc(-c2cccc(Cl)c2)o1	100.2*	176.3	101.2*	10.6	4.0	/
CCOc1cccc(/C=N\NC(=O)c2cnccn2)c1O	/	/	/	/	/	2.1
Cc1cc(C)c(/C=N/NC(=O)c2nnn(-c3nonc3N)c2CN2CCC(C)CC2)c(C)c1	81.9*	150.0	-2.1	-0.6	1.1	3.1
O=C(O)C1CCC(Cn2c(SCc3cc(=O)n4cc(Cl)ccc4n3)nc3ccsc3c2=O)CC1 (stereo not drawn)	-2.3	24.9*	-2.8	-1.2	-1.8	-1.3
O=[N+]([O-])c1ccc(/C=N/N=C/c2ccc([N+](=O)[O-])o2)o1	62.6*	/	-23.2	6.3	0.0	1.3
CC(=O)N1N=C(c2ccc3ccccc3c2)OC1(C)C	-5.5	100.8	-7.0	-1.1	3.0	-4.1
Cc1ccc(-c2csc(NS(=O)(=O)c3cccc(F)c3)n2)o1	-5.1	360.0	1.2	-4.7	-1.5	71.1*
C[C@@H]1COc2cc(N3CCCCC3)ccc2S(=O)(=O)N1	/	/	/	/	/	1.8
COCCn1c(SCC(=O)Nc2ccc(NC(=O)c3ccco3)c(OC)c2)nc2ccccc2c1=O	94.1*	364.9	13.8	-2.0	0.8	-0.4
CCCn1c2c(c(=N)c3c1CCC3)CCC2	-4.8	359.8	5.0	-3.0	1.1	-0.5
CCCCOCCCNC(=O)C[C@@H]1C(=O)N(Cc2ccc(OC)cc2)/C2=C/CCCCC[C@@]21C(=O)OCC	/	/	/	/	/	-2.7
O=C1c2cccc3cccc(c23)C(=O)N1CCN1CCN(CC(O)COc2ccc3ccccc3c2)CC1 (stereo not drawn)	?	199.3	5.4	-0.9	3.2	-0.5
OCCN1CCN(c2ncnc3c2sc2nc(N4CCOCC4)c4c(c23)CCC4)CC1	-0.7	67.3	18.4	-0.8	-1.0	-0.6
Cc1ccc(-c2cc(C(=O)Nc3ccc(S(=O)(=O)Nc4nc(C)cc(C)n4)cc3)c3ccccc3n2)cc1	-0.9	207.2	-1.3	-0.5	-1.1	7.5
Cn1c(SCC(=O)c2ccc(F)cc2)nc2cccnc21	2.3	482.7	6.8	2.0	4.2	-2.1
Cc1cc(O)c(C(C)C)cc1NC(=O)Nc1ccc([N+](=O)[O-])cc1	2.3	/	4.9	-2.9	15.4	4.4
CCOC(=O)c1c(CSC(=N)N)n(-c2ccc(C)cc2)c2cc(Br)c(OC(C)=O)cc12	19.2	222.0	45.4*	-0.2	-0.1	12.2
COc1ccc(NC(=O)c2ccc3c(c2)C(=O)N(CC2CCCO2)C3=O)cc1O (stereo not drawn)	0.4	209.2	-0.3	2.5	-0.8	0.2
COc1ccccc1-c1nnc(NC(=O)C(C)C)s1	2.1	327.6	-3.4	8.0*	0.1	-6.0
COC(=O)c1cc2ccc(OC)c(OC)c2c(=O)s1	-1.2	458.9	50.1*	-73.3	2.0	1.1
CC(C)C[C@H]1CN=C(Nc2ccccc2)N1CC1CCC(C(C)(C)C)CC1 (stereo partly drawn)	92.7*	172.2	32.8	2.7	43.1	/
COc1ccc(/C=N/NC(=O)c2cc3c(OC)ccc(OC)c3[nH]2)cc1O	62.4*	216.6	21.9	1.5	0.8	14.7
CCOc1ccc(NC(=S)NC23CC4CC(CC(C4)C2)C3)cc1	3.4	494.3	-4.4	-2.2	6.5	1.2
O=C(CCCN1C(=O)/C(=C/c2cccs2)SC1=S)Nc1ccccn1	-1.8	162.5	-3.5	1.4	-1.6	1.4
CN[C@H]1C[C@H]2c3[nH]c4c(-c5ccc6c(c5)OCO6)cccc4c3CCN2C[C@H]1[C@H](C)O	/	/	/	/	/	12.9
SMILES	Granule exo inh	T cell HTS	Beta2AR agonist	V-ATPase pHluor	MPTP block	rCAG RNA binder
O=C(CCl)N=c1sccn1Cc1ccc(Cl)cc1Cl	18.7	355.8	67.4*	0.8	0.3	-2.9
[O-][n+]1ccccc1/C=C/c1ccccc1	-6.4	181.4	-5.3	1.5	1.9	0.4
COc1ccc(/C=N/NC(N)=S)cc1	4.4	351.0	2.4	-2.8	2.5	-1.1
CCOC(=O)[C@]12CCCC3=C1N(CCC3)C(=O)[C@@H](CC(=O)N1CCN(C(=O)C3CC3)CC1)C2	/	/	/	/	/	-1.8
CCN1CN(Cc2ccco2)CNC1=S	-1.8	55.3	48.5*	3.3	-0.3	-0.6
Clc1ccc(N=c2ssnc2Cl)cc1	82.4*	449.9	0.6	1.1	3.9	-1.9
COc1ccccc1-c1cc(C(F)(F)F)nc(S(C)(=O)=O)n1	18.6	377.8	58.0*	-1.7	1.2	-0.6
CCOC(=O)Cn1c(=N)n(Cc2ccccc2)c2ccccc21	-1.0	138.6	-0.1	-4.2	-0.3	8.8
COC(=O)[C@]12C[C@H](CC(=O)NCc3cccc4ccccc34)C(=O)N(Cc3ccc(Cl)cc3Cl)C1=C[C@H](C(C)C)O[C@@H]2C1CC1	/	/	/	/	/	5.9
COc1ccc(-c2csc3nc(C(C)C)oc(=O)c23)cc1OC	0.4	283.6	-4.5	-0.2	-2.0	3.1
O=C1CCN(CCc2ccccc2)CCN1[C@H](CSc1ccccc1)c1ccccc1	9.8	417.3	3.1	2.0	1.3	-3.7
O=C(Nc1nnc(CSCc2ccccc2F)s1)c1cccc([N+](=O)[O-])c1	-3.3	325.5	0.9	-2.2	23.4	45.6*
N#Cc1ccccc1CSc1ccccn1	-7.7	224.3	-4.0	-2.5	0.6	2.2
CC1(C)CC(=O)C2=C(C1)N(CC1CCCO1)C(=O)C2(O)C(F)(F)F (stereo not drawn)	80.2*	435.3	-5.8	3.0	1.5	0.7
O=C(CCl)N=c1sccn1Cc1cccc2ccccc12	14.1	/	49.6*	1.3	0.3	-3.6
O=C(Nc1ccccc1Cl)c1ccc2c(=O)n3c(nc2c1)CCC3	-0.4	622.4	-3.2	5.7	0.1	0.8
COc1cc(C2Nc3cccc4cccc(c34)N2)cc(OC)c1OC(C)=O	7.2	149.8	13.2	1.0	-3.2	29.3
Cc1ccc(NC(=S)Nc2cccc3cnccc23)cc1C	55.8*	51.6	8.6	-0.3	-1.4	-1.4
CC1=C(C#N)c2nc(N)c(C#N)c(C)c2/C1=C\c1ccc(OCC(=O)O)c(Cl)c1	-2.6	78.8	7.3	0.5	4.0	47.0*
NC(N)=NS(=O)(=O)c1ccc(NC(=S)NC(=O)/C=C/c2ccco2)cc1	2.2	317.1	-9.6	-1.5	0.6	17.1
CN(C)c1ccc(Cc2cc3c(O)ccc(O)c3cc(Cc3ccc(N(C)C)cc3)c2=O)cc1	103.6*	/	18.3	1.3	3.4	76.1*
Cc1ccc(-c2nn3c(C)nnc3s2)cc1NC(=O)c1ccc(OC(C)C)cc1	-4.3	123.7	6.5	1.9	-2.3	9.0
COC(=O)C(Nc1nccs1)(OC)C(F)(F)F (stereo not drawn)	-2.1	793.9	-1.6	17.4*	0.1	-9.3
